Calls of active or inactive are those of the source. The calls are words filed in the database; no cut-off is given here.
Experiments:
[1] = test system: Plasmodium falciparum; assay: Inhibition of Plasmodium falciparum Pfnek1 at 50 uM
How it was run: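 Kinase reaction in 20 mM Tris/HCl pH 7.5 with 20 mM MgCl2, 2 mM MnCl2, 0.25 µCi [γ-33P]ATP and 5 µg myelin basic protein as substrate. Compounds were tested at 50, 5 and 1 µM with equal DMSO in all reactions. Reactions were stopped in Laemmli buffer and run on SDS gel. Gels were Coomassie-stained, dried, autoradiographed and quantified by phosphorimaging as % remaining activity.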

[2] = test system: Plasmodium falciparum; assay: Inhibition of Plasmodium falciparum Pfnek1 at 1 uM
How it was run: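 Compounds were tested at 50, 5 and 1 µM with equal DMSO in all reactions. Reactions were stopped with Laemmli buffer and run on SDS-PAGE. Remaining activity (%) was quantified by autoradiography and phosphorimaging; no IC50 was determined.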

[3] = Selectivity index ratio of IC50 for human MCF7 cells to IC50 for chloroquine-sensitive Plasmodium falciparum F32; type: functional
How it was run: (§1)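 The ratio compares the MCF-7 IC50 with the parasite IC50. MCF-7 cells were grown in DMEM with 2 mM L-glutamine and 10% FCS at 37 °C, 5% CO2, and used in exponential growth. They were seeded at 200 000 cells/mL; after 24 h, compounds were added at 0.01–100 µg/mL. Viability was read by [3H]hypoxanthine incorporation and IC50 taken graphically from the curves. Parasite IC50s came from the [3H]hypoxanthine incorporation assay on synchronized cultures.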

[4] = test system: Plasmodium falciparum; assay: Antiplasmodial activity against chloroquine-resistant Plasmodium falciparum FcM29 by [3H]hypoxanthine uptake; type: functional, organism-based
How it was run: (§2)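 Parasites kept in continuous culture per Trager and Jensen (modified) and synchronized every 48 h by 5% D-sorbitol lysis. Growth was read as [3H]hypoxanthine incorporation by the modified Desjardins method.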

[5] = test system: Plasmodium falciparum; assay: Antiplasmodial activity against chloroquine-resistant Plasmodium falciparum FcB1 by [3H]hypoxanthine uptake; type: functional, organism-based; how it was run: as §2
[6] = test system: Plasmodium falciparum; assay: Antiplasmodial activity against chloroquine-sensitive Plasmodium falciparum F32 by [3H]hypoxanthine uptake; type: functional, organism-based; how it was run: as §2
[7] = test system: MCF7; assay: Cytotoxicity against human MCF7 cells assessed as [3H]hypoxanthine incorporation; type: cell-based
How it was run: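 MCF-7 cells were grown in DMEM with 2 mM L-glutamine and 10% FCS at 37 °C, 5% CO2. Exponential-phase cells were trypsinized and seeded at 200 000 cells/mL. After 24 h, the medium was replaced with fresh medium containing compound at 0.01–100 µg/mL. Viability was read by [3H]hypoxanthine incorporation, and IC50 was taken graphically from dose-response curves.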

[8] = Selectivity index ratio of IC50 for human MCF7 cells to IC50 for chloroquine-resistant Plasmodium falciparum FcM29; type: functional; how it was run: as §1
[9] = Selectivity index ratio of IC50 for human MCF7 cells to IC50 for chloroquine-resistant Plasmodium falciparum FcB1; type: functional; how it was run: as §1
[10] = test system: Plasmodium vinckei petteri; assay: Antiplasmodial activity as reduced parasitaemia at day 5 in Plasmodium vinckei petteri infected CD mice (Mus musculus) at 5 mg/kg/day intraperitoneal dose; type: functional; settings: ip, 120 h
How it was run: (§3)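 Four-day suppressive test in female CD mice (20 ± 2 g), each infected on day 0 with 10^6 P. vinckei petteri-parasitized erythrocytes in RPMI. Groups of five received ip doses on days 0–3. Controls got RPMI alone. Parasitaemia was counted on Giemsa-stained tail-blood smears (≥5000 erythrocytes). % inhibition = (control − treated)/control × 100.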

[11] = Toxicity in Plasmodium vinckei petteri infected CD mice (Mus musculus) assessed as mortality at 5 mg/kg/day, intraperitoneally measured on day 1; type: organism-based; set-up: route intraperitoneal; settings: in vivo, ip, read-out: INH
How it was run: (§4)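 4-day suppressive test in female CD mice (20 ± 2 g) infected on day 0 with 10^6 parasitized red cells in RPMI. Groups of five were dosed intraperitoneally on days 0–3 at 5 or 20 mg/kg; reference dosing was 1 or 10 mg/kg, with RPMI-alone controls. Parasitaemia was counted on day-4 Giemsa tail-blood smears. Survival was followed for three additional weeks.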

[12] = Toxicity in Plasmodium vinckei petteri infected CD mice (Mus musculus) assessed as mortality at 5 mg/kg/day, […] measured on day 5; type: organism-based; settings: in vivo, read-out: INH
[13] = Toxicity in Plasmodium vinckei petteri infected CD mice (Mus musculus) assessed as mortality at 5 mg/kg/day, intraperitoneally measured on day 15; type: organism-based; set-up: route intraperitoneal; settings: in vivo, ip, read-out: INH; how it was run: as §4
[14] = Toxicity in Plasmodium vinckei petteri infected CD mice (Mus musculus) assessed as mortality at 20 mg/kg/day, intraperitoneally measured on day 1; type: organism-based; set-up: route intraperitoneal; settings: in vivo, ip, read-out: INH; how it was run: as §4
[15] = Toxicity in Plasmodium vinckei petteri infected CD mice (Mus musculus) assessed as mortality at 20 mg/kg/day, intraperitoneally measured on day 5; type: organism-based; set-up: route intraperitoneal; settings: in vivo, ip, read-out: INH; how it was run: as §4
[16] = Toxicity in Plasmodium vinckei petteri infected CD mice (Mus musculus) assessed as mortality at 20 mg/kg/day, intraperitoneally measured on day 15; type: organism-based; set-up: route intraperitoneal; settings: in vivo, ip, read-out: INH; how it was run: as §4
[17] = test system: Plasmodium vinckei petteri; assay: Antiplasmodial activity as reduced parasitaemia at day 5 in Plasmodium vinckei petteri infected CD mice (Mus musculus) at 20 mg/kg/day intraperitoneal dose; type: functional; settings: ip, 120 h; how it was run: as §3
[18] = test system: Plasmodium vinckei petteri; assay: Antiplasmodial activity as reduced parasitaemia at day 5 in Plasmodium vinckei petteri infected CD mice (Mus musculus) at 10 mg/kg/day intraperitoneal dose; type: functional; settings: ip, 120 h; how it was run: as §3
[19] = Toxicity in Plasmodium vinckei petteri infected CD mice (Mus musculus) assessed as mortality at 10 mg/kg/day, intraperitoneally measured on day 1; type: organism-based; set-up: route intraperitoneal; settings: in vivo, ip, read-out: INH; how it was run: as §4
[20] = Toxicity in Plasmodium vinckei petteri infected CD mice (Mus musculus) assessed as mortality at 10 mg/kg/day, intraperitoneally measured on day 5; type: organism-based; set-up: route intraperitoneal; settings: in vivo, ip, read-out: INH; how it was run: as §4
[21] = Toxicity in Plasmodium vinckei petteri infected CD mice (Mus musculus) assessed as mortality at 10 mg/kg/day, intraperitoneally measured on day 15; type: organism-based; set-up: route intraperitoneal; settings: in vivo, ip, read-out: INH; how it was run: as §4
[22] = test system: Plasmodium vinckei petteri; assay: Antiplasmodial activity as reduced parasitaemia at day 5 in Plasmodium vinckei petteri infected CD mice (Mus musculus) at 1 mg/kg/day intraperitoneal dose; type: functional; settings: ip, 120 h; how it was run: as §3
[23] = Toxicity in Plasmodium vinckei petteri infected CD mice (Mus musculus) assessed as mortality at 1 mg/kg/day, intraperitoneally measured on day 1; type: organism-based; set-up: route intraperitoneal; settings: in vivo, ip, read-out: INH; how it was run: as §4
[24] = Toxicity in Plasmodium vinckei petteri infected CD mice (Mus musculus) assessed as mortality at 1 mg/kg/day, intraperitoneally measured on day 5; type: organism-based; set-up: route intraperitoneal; settings: in vivo, ip, read-out: INH; how it was run: as §4
[25] = Toxicity in Plasmodium vinckei petteri infected CD mice (Mus musculus) assessed as mortality at 1 mg/kg/day, intraperitoneally measured on day 15; type: organism-based; set-up: route intraperitoneal; settings: in vivo, ip, read-out: INH; how it was run: as §4

Compound	Activity [1]	inhibition [2] [%]	Ratio IC50 [3]	IC50 [4] [µM]	IC50 [5] [µM]	IC50 [6] [µM]	IC50 [7] [µM]	Ratio IC50 [8]	Ratio IC50 [9]	inhibition in vivo at 5 mg/kg/day [10] [%]	mortality [11] [%]	mortality [12] [%]	mortality [13] [%]	mortality [14] [%]	mortality [15] [%]	mortality [16] [%]	further results
C[C@@]12CCC[C@]3(C)c4cc5c(O)ccc(O)c5cc4C(=O)[C@](O)(OC1)[C@H]23 [ALISIAQUINOL]	Active	49	<1	7.9	6.4	9.9	1.7										
C[C@@]12CCC[C@]3(C)c4cc5c(cc4C(=O)[C@](O)(OC1)[C@H]23)C(=O)C=CC5=O [ALISIAQUINONE A]	Active	41	4	8.5	7.4	9.1	36	4	5	63	0	0	40	100	100	100	
COC1=CC(=O)c2cc3c(cc2C1=O)C(=O)[C@]1(O)OC[C@@]2(C)CCC[C@@]3(C)[C@@H]21 [ALISIAQUINONE B]			<1	2.6	8.4	7.1	0.8										
C[C@@]12CCC[C@]3(C)c4cc5c(cc4C(=O)[C@](O)(OC1)[C@H]23)C(=O)C1=C(NCCS1(=O)=O)C5=O [ALISIAQUINONE C]			270	0.08	0.21	0.15	41	500	200	36	0	0	60	60	80	100	Activity [2]: inactive; inhibition in vivo at 20 mg/kg/day [17]: 42%
CCN(CC)CCCC(C)Nc1ccnc2cc(Cl)ccc12 (stereo not drawn) [CHLOROQUINE]							12										inhibition in vivo at 10 mg/kg/day [18]: 100%; mortality [19]: 0%; mortality [20]: 0%; mortality [21]: 0%; inhibition in vivo at 1 mg/kg/day [22]: 0%; mortality [23]: 0%; mortality [24]: 0%; mortality [25]: 100%
